Entries after “also recorded” stand apart in the source; their conditions may differ.

These results are taken from PMC3812312 (Journal of medicinal chemistry, 2013).

One data set concerns the target human ERβ LBD (Homo sapiens, UniProt Q92731). As to the kind of experiment: ERβ agonist luciferase reporter assay in HEK 293T cells. The settings on record: 10 μM; for ER subtype preference (ratio of ERα to ERβ agonist activity): agonist assay; for ERβ agonist activity: HEK-luciferase assay. The class given is cell-based.
Another data set concerns the target human recombinant HDAC1 (Homo sapiens, UniProt Q13547). As to the kind of experiment: HDAC activity assay. The class given is biochemical. As to conditions: HDAC isoforms 1, 6 and 8 tested.
For a further data set, the system named is MCF-7 cells. Nature of the data set: Cell viability assay. The class given is cell-based, human.
A further data set deals with MDA-MB-231 cells. As to the kind of experiment: Cell viability assay. The class given is cell-based. As to conditions: 72 hours after drug dosing; ERα−/β− breast cancer. The gist of the method:
(§1)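 Cell lines: MCF-7 (gift) and MDA-MB-231, DU145 and Vero (ATCC), kept in EMEM with 10% FBS, with or without antibiotics, at 37 °C under 5% CO2. Cells exposed to test compound in duplicate for 72 h; viability read by MTS and MTT colorimetric assays per manufacturer's instructions. IC50 obtained by logit plot analysis.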

The subject of a further data set is VERO cells. As to the kind of experiment: Cell viability assay. The class given is cell-based. As to conditions: VERO versus MCF-7.
Data set [1] addresses T1, human ERα ligand binding domain (Homo sapiens, UniProt P03372).
T1 sequence (P03372 301-595): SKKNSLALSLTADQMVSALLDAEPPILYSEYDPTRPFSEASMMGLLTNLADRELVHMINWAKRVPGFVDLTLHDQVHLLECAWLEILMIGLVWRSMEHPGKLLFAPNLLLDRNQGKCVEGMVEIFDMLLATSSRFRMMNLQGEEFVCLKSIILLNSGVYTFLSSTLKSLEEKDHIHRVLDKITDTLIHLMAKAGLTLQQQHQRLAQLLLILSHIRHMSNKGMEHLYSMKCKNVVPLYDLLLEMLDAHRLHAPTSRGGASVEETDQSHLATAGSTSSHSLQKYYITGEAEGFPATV
Nature of the data set: ERα agonist luciferase reporter assay in HEK 293T cells. The class given is cell-based. The settings on record: 10 μM, charcoal stripped serum.

For another data set, the system named is DU145 cells. As to the kind of experiment: Cell viability assay. The class given is cell-based. The settings on record: 72 hours after drug dosing; metastatic prostate cancer. The gist of the method:
as §1

A further data set deals with T2, human recombinant HDAC8 (Homo sapiens, UniProt Q9BY41).
T2 sequence (Q9BY41 1-377): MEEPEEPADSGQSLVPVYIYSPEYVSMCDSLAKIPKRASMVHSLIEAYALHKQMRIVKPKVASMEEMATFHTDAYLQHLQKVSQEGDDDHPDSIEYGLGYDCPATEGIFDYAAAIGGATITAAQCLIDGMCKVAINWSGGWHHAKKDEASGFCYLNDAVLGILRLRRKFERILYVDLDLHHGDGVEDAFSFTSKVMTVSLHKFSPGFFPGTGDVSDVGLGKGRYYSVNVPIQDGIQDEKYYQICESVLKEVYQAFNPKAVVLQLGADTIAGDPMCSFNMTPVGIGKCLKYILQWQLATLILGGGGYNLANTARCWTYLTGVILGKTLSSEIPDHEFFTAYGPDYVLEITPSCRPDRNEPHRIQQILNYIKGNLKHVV
As to the kind of experiment: HDAC activity assay. The class given is biochemical. The settings on record: maximum concentration tested 100 μM.

The subject of a further data set is human recombinant HDAC6. Nature of the data set: HDAC activity assay. The class given is biochemical. The settings on record: HDAC6 vs HDAC1 and HDAC8. The gist of the method:
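Run under contract. Human recombinant HDAC1, HDAC6 or HDAC8 incubated with HDAC substrate, 5 μg BSA and serial dilutions of test compound (DMSO stocks; 1% DMSO final, top 100 μM) in duplicate, 37 °C, 30 min. Developer added for 15 min at room temperature; fluorescence ex 360/em 460 nm.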

Sequence of human ERβ LBD (Q92731 263-530): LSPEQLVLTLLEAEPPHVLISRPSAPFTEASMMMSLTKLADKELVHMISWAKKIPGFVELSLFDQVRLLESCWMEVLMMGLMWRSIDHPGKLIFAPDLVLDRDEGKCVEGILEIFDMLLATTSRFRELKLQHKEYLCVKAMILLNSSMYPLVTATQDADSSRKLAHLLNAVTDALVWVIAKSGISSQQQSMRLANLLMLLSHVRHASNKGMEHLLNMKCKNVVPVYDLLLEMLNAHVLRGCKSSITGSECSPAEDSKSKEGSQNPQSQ
Sequence of human recombinant HDAC1 (Q13547 whole entry, canonical isoform): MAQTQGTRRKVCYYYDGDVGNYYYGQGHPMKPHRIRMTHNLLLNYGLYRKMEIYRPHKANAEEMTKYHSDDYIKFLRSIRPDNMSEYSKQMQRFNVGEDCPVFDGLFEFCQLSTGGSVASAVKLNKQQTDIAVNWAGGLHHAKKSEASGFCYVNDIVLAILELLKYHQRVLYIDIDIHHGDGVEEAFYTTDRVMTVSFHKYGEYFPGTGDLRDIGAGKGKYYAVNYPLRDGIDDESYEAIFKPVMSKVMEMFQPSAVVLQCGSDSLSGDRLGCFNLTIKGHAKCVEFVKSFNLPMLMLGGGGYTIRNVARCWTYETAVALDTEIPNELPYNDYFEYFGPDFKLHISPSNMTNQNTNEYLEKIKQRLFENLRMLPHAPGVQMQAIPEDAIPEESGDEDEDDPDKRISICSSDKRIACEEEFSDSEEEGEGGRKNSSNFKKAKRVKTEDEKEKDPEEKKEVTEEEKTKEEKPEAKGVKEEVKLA

Consider `C[C@]12CC[C@@H]3c4ccc(O)cc4CC[C@H]3[C@@H]1CC[C@@]2(O)c1cn(CCCC(=O)NO)nn1` [1a, 4-(4-((8R,9S,13S,14S,17S)-3,17-dihydroxy-13-methyl-7,8,9,11,12,13,14,15,16,17-decahydro-6H-cyclopenta[a]phenanthren-17-yl)-1H-1,2,3-triazol-1-yl)-N-hydroxybutanamide], for which the “ER subtype preference (ratio of ERα to ERβ agonist activity)” value on human ERβ LBD was “too weak in vitro to have an obvious preference”. Besides, the “HDAC inhibition activity, overall (isoform not given)” value on human recombinant HDAC1 is recorded as “most potent HDACi”. In the data set with MCF-7 cells (72 hours after drug dosing, ERα+/β+ breast cancer), the “antiproliferative activity IC50, MCF-7” value is reported as “comparable”. The “antiproliferative activity IC50, MDA-MB-231” value in the data set on MDA-MB-231 cells is on record as “comparable; also recorded: inhibit the growth of MDA-MB-231”. In addition, the “in vitro therapeutic index (IVTI)” value in the data set with VERO cells is given as “greater IVTI”.

In the case of `C[C@]12CC[C@@H]3c4ccc(O)cc4CC[C@H]3[C@@H]1CC[C@@]2(O)c1cn(CCCCC(=O)NO)nn1` [1b, 5-(4-((8R,9S,13S,14S,17S)-3,17-dihydroxy-13-methyl-7,8,9,11,12,13,14,15,16,17-decahydro-6H-cyclopenta[a]phenanthren-17-yl)-1H-1,2,3-triazol-1-yl)-N-hydroxypentanamide], the “ERα agonist activity (fold activation, relative to control no drug)” value in data set [1] is given as “most significant ERα agonist effect”.

Take `C[C@]12CC[C@@H]3c4ccc(O)cc4CC[C@H]3[C@@H]1CC[C@@]2(O)c1cn(CCCCCC(=O)NO)nn1` [1c, 6-(4-((8R,9S,13S,14S,17S)-3,17-dihydroxy-13-methyl-7,8,9,11,12,13,14,15,16,17-decahydro-6H-cyclopenta[a]phenanthren-17-yl)-1H-1,2,3-triazol-1-yl)-N-hydroxyhexanamide]: at human ERβ LBD, the ERβ agonist activity result was “significant ERβ activation” and the “ER subtype preference (ratio of ERα to ERβ agonist activity)” value is “preferentially bind ERβ”. The “HDAC inhibition activity, overall (isoform not given)” value at human recombinant HDAC1 is “most potent HDACi; also recorded: nM HDACi potency”. Moreover, the “antiproliferative activity IC50, MDA-MB-231” value in the data set with MDA-MB-231 cells is “inhibit the growth of MDA-MB-231”. For the same compound, the “antiproliferative activity IC50, DU145” value in the data set with DU145 cells is recorded as “evidence of DU145 cell growth inhibition”.

As for `C[C@]12CC[C@@H]3c4ccc(O)cc4CC[C@H]3[C@@H]1CC[C@@]2(O)c1cn(CCCCCCC(=O)NO)nn1` [1d, 7-(4-((8R,9S,13S,14S,17S)-3,17-dihydroxy-13-methyl-7,8,9,11,12,13,14,15,16,17-decahydro-6H-cyclopenta[a]phenanthren-17-yl)-1H-1,2,3-triazol-1-yl)-N-hydroxyheptanamide], the “ERα agonist activity (fold activation, relative to control no drug)” value in [1] is recorded as “most significant ERα agonist effect”. For the same compound, at human ERβ LBD, the ERβ agonist activity result is “significant ERβ activation” and the “ER subtype preference (ratio of ERα to ERβ agonist activity)” value is “preferentially bind ERβ”. For the same compound, at human recombinant HDAC1, the “HDAC inhibition activity, overall (isoform not given)” value was “most potent HDACi; also recorded: nM HDACi potency”. At human recombinant HDAC8, the “HDAC8 inhibition IC50” value is “order of magnitude greater HDAC8 inhibition”. For the same compound, in the data set on MDA-MB-231 cells, the “antiproliferative activity IC50, MDA-MB-231” value is on record as “inhibit the growth of MDA-MB-231”. In addition, the “antiproliferative activity IC50, DU145” value with DU145 cells is recorded as “evidence of DU145 cell growth inhibition”.

Take `C[C@]12CC[C@@H]3c4ccc(O)cc4CC[C@H]3[C@@H]1CC[C@@]2(O)c1cn(CCCCCCCC(=O)NO)nn1` [1e, 8-(4-((8R,9S,13S,14S,17S)-3,17-dihydroxy-13-methyl-7,8,9,11,12,13,14,15,16,17-decahydro-6H-cyclopenta[a]phenanthren-17-yl)-1H-1,2,3-triazol-1-yl)-N-hydroxyoctannamide]: the “ER subtype preference (ratio of ERα to ERβ agonist activity)” value on human ERβ LBD is on record as “too weak in vitro to have an obvious preference”. The “HDAC inhibition activity, overall (isoform not given)” value on human recombinant HDAC1 was “poor HDAC inhibition profile”.

For the compound `CC/C(=C(\c1ccccc1)c1ccc(OCCN(C)Cc2ccc(-c3cn(CCCCCC(=O)NO)nn3)cc2)cc1)c1ccccc1` [compound 2, Tamoxifen-Triazolylhydroxamic acid], the “potency relative to SAHA against MCF-7 (fold less potent)” value in the data set with MCF-7 cells was “about 1.7 fold”. The “in vitro therapeutic index (IVTI)” value in the data set on VERO cells is given as “greater IVTI”.

As to `CC/C(=C(\c1ccccc1)c1ccc(OCCN(C)Cc2ccc(NC(=O)CCCCCCC(=O)NO)cc2)cc1)c1ccccc1` [compound 3, Tamoxifen-SAHA Conjugate], the HDAC isoform selectivity result in the data set with human recombinant HDAC6 was “selective for HDAC6”. Further, the “potency relative to SAHA against MCF-7 (fold less potent)” value with MCF-7 cells is reported as “equipotent to SAHA”. Besides, the “in vitro therapeutic index (IVTI)” value with VERO cells is recorded as “greater IVTI”.
